The structures appear in SMILES notation. Bounds are passed on as bounds.

We go through 43 compounds from ChEMBL document CHEMBL2177038 (J Med Chem, 2012).

For one data set, the target named is Cannabinoid receptor 1 (Homo sapiens, UniProt P21554). As to the kind of experiment: biochemical. It is filed as cell-based, CHO.
For another data set, the species on record is Homo sapiens. As to the kind of experiment: Selectivity index, ratio of Ki for human CB1 receptor to KI for human CB2 receptor.
The target in data set [1] is T1, Cannabinoid receptor 2 (Homo sapiens, UniProt P34972). As to the kind of experiment: Displacement of [3H]CP55940 from human CB2 receptor expressed in CHO cells incubated for 1 hr. It is filed as cell-based. On the technique in general: Displacement assays read how much labelled ligand stays bound in the presence of the test substance.
T1 sequence (P34972 whole entry): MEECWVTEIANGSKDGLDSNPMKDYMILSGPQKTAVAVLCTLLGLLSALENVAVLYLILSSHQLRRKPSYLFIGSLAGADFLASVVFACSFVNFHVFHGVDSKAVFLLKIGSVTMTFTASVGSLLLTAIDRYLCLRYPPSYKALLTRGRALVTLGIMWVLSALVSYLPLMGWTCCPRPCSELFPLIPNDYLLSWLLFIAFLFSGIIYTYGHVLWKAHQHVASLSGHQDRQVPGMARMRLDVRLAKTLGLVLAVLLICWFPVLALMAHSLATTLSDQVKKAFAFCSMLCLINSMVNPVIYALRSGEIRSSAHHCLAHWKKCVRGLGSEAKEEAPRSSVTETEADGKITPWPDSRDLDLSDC
The test system of data set [2] is Bone marrow cell. As to the kind of experiment: Inhibition of osteoclastogenesis in human mononuclear bone marrow cells incubated for 3 weeks at 37 degC by osteoclast formation assay. It is filed as functional, cell-based. The essentials:
(§1)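 Nonadherent human marrow mononuclear cells from healthy donors, 2×10^5 per well, in MEM with 20% horse serum, 10 ng/mL M-CSF and 25 ng/mL RANKL (legend states RANKL 50 ng/mL). Compounds present throughout, with drug-containing half-medium changes twice weekly; 3 weeks at 37 °C, 5% CO2. 23c6 antibody stain; 23c6+ cells with ≥3 nuclei counted; triplicate, mean ± SD.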

The test system of a further data set is PBMC. As to the kind of experiment: Toxicity against human PBMC assessed effect on cell viability at 1 to 10 uM incubated for 72 hrs by trypan blue dye exclusion method. It is filed as cell-based. The essentials: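 PBMC from healthy medication-free donors, isolated on Ficoll-Hypaque, washed in ice-cold PBS. Cells held in medium with 10% inactivated FBS and 2 mM glutamine (5×10^5/mL; legend 10^5 cells/well). Compounds come from a 50 mM DMSO stock, final DMSO 0.02%, exposure 72 h. Viability read by trypan blue exclusion; three assays, mean ± SD.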

Data set [3] concerns the target T1, Cannabinoid receptor 2. As to the kind of experiment: Inverse agonist activity at human CB2 receptor expressed in CHO cells assessed as increase in forskolin-induced cAMP accumulation incubated for 45 mins by TR-FRET method based LANCE cAMP assay. It is filed as functional, cell-based. In general terms: Cyclic AMP is a second messenger, typically raised through Gs and lowered through Gi signalling.

Data set [4] has as its system Bone marrow cell. As to the kind of experiment: Inhibition of osteoclastogenesis in human mononuclear bone marrow cells at 1 uM incubated for 3 weeks at 37 degC by osteoclast formation assay. It is filed as functional. As to conditions: 504 h. The essentials:
as §1

Data set [5] relates to Bone marrow cell. As to the kind of experiment: Inhibition of osteoclastogenesis in human mononuclear bone marrow cells at 10 uM incubated for 3 weeks at 37 degC by osteoclast formation assay. It is filed as functional. As to conditions: 504 h. The essentials:
as §1

In data set [6] the test system is Bone marrow cell. As to the kind of experiment: Inhibition of osteoclastogenesis in human mononuclear bone marrow cells at 0.1 uM incubated for 3 weeks at 37 degC by osteoclast formation assay. It is filed as functional. As to conditions: 504 h. The essentials: as §1

Sequence of Cannabinoid receptor 1 (P21554 whole entry): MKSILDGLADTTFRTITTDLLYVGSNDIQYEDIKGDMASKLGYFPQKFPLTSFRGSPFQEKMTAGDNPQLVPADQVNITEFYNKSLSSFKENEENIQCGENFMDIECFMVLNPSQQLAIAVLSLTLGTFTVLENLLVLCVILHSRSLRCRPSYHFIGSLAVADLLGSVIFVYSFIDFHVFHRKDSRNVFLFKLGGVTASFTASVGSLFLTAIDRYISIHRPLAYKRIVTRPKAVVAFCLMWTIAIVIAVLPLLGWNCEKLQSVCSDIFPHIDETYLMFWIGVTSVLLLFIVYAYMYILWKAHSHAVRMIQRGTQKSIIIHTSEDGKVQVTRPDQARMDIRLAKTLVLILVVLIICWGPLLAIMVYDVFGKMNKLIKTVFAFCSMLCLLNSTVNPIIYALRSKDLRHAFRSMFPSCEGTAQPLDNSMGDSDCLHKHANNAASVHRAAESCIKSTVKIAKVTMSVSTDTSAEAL

Broadly, the Ki is a dissociation constant, usually derived from enzyme kinetics or from competition with a known ligand. Low values mean tighter binding, high ones weaker binding. In the case of `Cc1ccc(C(NC(=O)Cc2ccc(Cl)cc2)NC(=O)Cc2ccc(Cl)cc2)cc1`, the Ki at Cannabinoid receptor 1 is above 20 µM. For the same compound, the Ratio Ki in the data set listed under Homo sapiens is above 43.

With `CCN(CC)c1ccc(C(NC(=O)CCc2ccccc2)NC(=O)CCc2ccccc2)cc1`, the Ki is above 20 µM at Cannabinoid receptor 1 and 0.213 µM at Cannabinoid receptor 2 [1].

For `O=C(Cc1ccccc1)NC(NC(=O)Cc1ccccc1)c1ccc(N2CCCCC2)cc1`, the inhibition constant (Ki) at Cannabinoid receptor 1 is above 20 µM. Also, in the data set listed under Homo sapiens, the Ratio Ki was above 34.

Turning to `O=C(Cc1ccccc1)NC(NC(=O)Cc1ccccc1)c1ccc(C(F)(F)F)cc1`, the inhibition constant Ki at Cannabinoid receptor 1 is above 20 µM. Moreover, the Ratio Ki in the data set filed under Homo sapiens was above 34.

In the case of `O=C(Cc1ccc(C(F)(F)F)cc1)NC(NC(=O)Cc1ccc(C(F)(F)F)cc1)c1ccc(F)cc1`, the Ki on Cannabinoid receptor 2 [1] was above 20 µM.

As usually defined, the inhibition is the change of the read-out against control, counted positive when it falls. As usually defined, the EC50 is the concentration that produces a half-maximal response. Take `CC(C)c1ccc(C(NC(=O)Cc2ccccc2)NC(=O)Cc2ccccc2)cc1`: in the data set with Bone marrow cell [2], the inhibition entry is “Dose-dependent effect”. Further, the Activity entry in the data set with PBMC is reported as “Non-toxic”. Also, at Cannabinoid receptor 1, the Ki was above 20 µM. For the same compound, the EC50 on Cannabinoid receptor 2 [3] worked out at 0.00411 µM.

With `CCCCCCCCCC(=O)NC(NC(=O)CCCCCCCCC)c1ccc(N(CC)CC)cc1`, the Ki at Cannabinoid receptor 1 was above 20 µM.

As to `CCCN(CCC)c1ccc(C(NC(=O)Cc2ccccc2)NC(=O)Cc2ccccc2)cc1`, the inhibition constant (Ki) was above 20 µM at Cannabinoid receptor 1 and 0.022 µM at Cannabinoid receptor 2 [1]. Also, the EC50 on Cannabinoid receptor 2 [3] worked out at 0.0283 µM.

As to `Cc1ccc(Cn2nc(C(=O)N[C@@H]3C(C)(C)[C@@H]4CC[C@@]3(C)C4)cc2-c2ccc(Cl)c(C)c2)cc1` [SR-144528], the Activity entry in the data set with PBMC is “Non-toxic”.

As for `O=C(Cc1ccc(Cl)cc1)NC(NC(=O)Cc1ccc(Cl)cc1)c1ccc(C(F)(F)F)cc1`, the Ki at Cannabinoid receptor 1 is above 20 µM. Also, the Ratio Ki in the data set filed under Homo sapiens was above 198.

For `CCN(CC)c1ccc(C(NC(=O)c2ccccc2)NC(=O)c2ccccc2)cc1`, the Ki on Cannabinoid receptor 1 is above 20 µM. Besides, in the data set listed under Homo sapiens, the Ratio Ki is above 29.

`O=C(Cc1ccc(Cl)cc1)NC(NC(=O)Cc1ccc(Cl)cc1)c1ccc(F)cc1` had a Ki on Cannabinoid receptor 2 [1] above 20 µM.

Compound `O=C(Cc1ccc(Cl)cc1)NC(NC(=O)Cc1ccc(Cl)cc1)c1ccc(Cl)cc1` yielded a Ki at Cannabinoid receptor 1 above 20 µM. In the data set listed under Homo sapiens, the Ratio Ki is above 130.

Consider `O=C(Cc1ccccc1)NC(NC(=O)Cc1ccccc1)c1ccc(N(Cc2ccccc2)Cc2ccccc2)cc1`, for which the Ki at Cannabinoid receptor 1 is above 20 µM; on Cannabinoid receptor 2 [1], 0.203 µM. The Ratio Ki in the data set listed under Homo sapiens was above 99.

In turn, `CCN(CC)c1ccc(C(NC(=O)C(C)C)NC(=O)C(C)C)cc1` had a Ki at Cannabinoid receptor 1 above 20 µM.

In turn, `O=C(Cc1ccc(C(F)(F)F)cc1)NC(NC(=O)Cc1ccc(C(F)(F)F)cc1)c1ccccc1F` displayed an inhibition constant Ki on Cannabinoid receptor 2 [1] above 20 µM.

For `O=C(Cc1ccccc1)NC(NC(=O)Cc1ccccc1)c1ccc(N2CCCC2)cc1`, the values for the Ki at Cannabinoid receptor 1 and on Cannabinoid receptor 2 [1] were above 20 µM and 0.071 µM, respectively. Also, the Ratio Ki in the data set filed under Homo sapiens was above 281. Also, on Cannabinoid receptor 2 [3], the EC50 came out at 0.0171 µM.

`COc1ccc(C(NC(=O)Cc2ccc(Cl)cc2)NC(=O)Cc2ccc(Cl)cc2)cc1`: the inhibitory constant (Ki) on Cannabinoid receptor 1 was above 20 µM. The Ratio Ki in the data set listed under Homo sapiens is above 65.

Consider `O=C(Cc1ccccc1)NC(/C=C/c1ccccc1)NC(=O)Cc1ccccc1`, for which the inhibitory constant (Ki) on Cannabinoid receptor 1 was above 20 µM.

`CN(C)c1ccc(C(NC(=O)Cc2ccccc2)NC(=O)Cc2ccccc2)cc1`: the inhibition result in the data set with Bone marrow cell [2] is “Dose-dependent effect”. In addition, the Activity entry in the data set with PBMC is “Non-toxic”. Further, the Ki at Cannabinoid receptor 1 was above 20 µM. For the same compound, the Ratio Ki in the data set listed under Homo sapiens was above 26. Further, the 50% effective concentration (EC50) at Cannabinoid receptor 2 [3] was found to be 0.159 µM.

`CCCCC(=O)NC(NC(=O)CCCC)c1ccc(N(CC)CC)cc1`: the Ki at Cannabinoid receptor 1 was above 20 µM. For the same compound, the Ratio Ki in the data set listed under Homo sapiens was above 109.

In the case of `CC(C)Oc1ccc(C(NC(=O)Cc2ccccc2)NC(=O)Cc2ccccc2)cc1`, in the data set on Bone marrow cell [2], the inhibition result is “Dose-dependent effect”. In addition, the Activity entry with PBMC is listed as “Non-toxic”. The compound also gave a Ki at Cannabinoid receptor 1 above 20 µM.

As to `O=C(Cc1ccc(C(F)(F)F)cc1)NC(NC(=O)Cc1ccc(C(F)(F)F)cc1)c1ccc(C(F)(F)F)cc1`, the Ki on Cannabinoid receptor 2 [1] is above 20 µM.

Take `Cc1ccc(Cn2nc(C(=O)NC3C4(C)CCC(C4)C3(C)C)cc2-c2ccc(Cl)c(C)c2)cc1` (centres undefined): the inhibition result in the data set with Bone marrow cell [2] is “Dose-dependent effect”.

`CCCCCC(NC(=O)Cc1ccccc1)NC(=O)Cc1ccccc1` came in with a Ki on Cannabinoid receptor 1 above 20 µM.

With `O=C(Cc1ccccc1)NC(NC(=O)Cc1ccccc1)c1ccc([N+](=O)[O-])cc1`, the Ki at Cannabinoid receptor 2 [1] was above 20 µM.

In the case of `CCCCCCCC(=O)NC(NC(=O)CCCCCCC)c1ccc(N(CC)CC)cc1`, the Ki at Cannabinoid receptor 1 was above 20 µM. The Ratio Ki in the data set filed under Homo sapiens is above 136.

Compound `O=C(Cc1ccccc1)NC(CCc1ccccc1)NC(=O)Cc1ccccc1` had a Ki at Cannabinoid receptor 1 above 20 µM.

Turning to `CCN(CC)c1ccc(C(NC(=O)C(C)(C)C)NC(=O)C(C)(C)C)cc1`, the Ki at Cannabinoid receptor 1 was above 20 µM.

For the compound `Nc1ccc(C(NC(=O)Cc2ccccc2)NC(=O)Cc2ccccc2)cc1`, at Cannabinoid receptor 2 [1], the Ki was determined as 12.6 µM.

The compound `CCCCN(CCCC)c1ccc(C(NC(=O)Cc2ccccc2)NC(=O)Cc2ccccc2)cc1` yielded a Ki on Cannabinoid receptor 1 above 20 µM. Further, in the data set listed under Homo sapiens, the Ratio Ki is above 90.

`CCN(CC)c1ccc(C(NC(=O)/C=C/c2ccccc2)NC(=O)/C=C/c2ccccc2)cc1`: the Ki at Cannabinoid receptor 1 was above 20 µM; on Cannabinoid receptor 2 [1] it was 0.167 µM. Further, in the data set listed under Homo sapiens, the Ratio Ki was above 119.

On Cannabinoid receptor 1, `O=C(Cc1ccc(Cl)cc1)NC(NC(=O)Cc1ccc(Cl)cc1)c1ccccc1C(F)(F)F` displayed a Ki above 20 µM. Besides, the Ratio Ki in the data set listed under Homo sapiens was above 127.

`O=C(Cc1ccc(C(F)(F)F)cc1)NC(NC(=O)Cc1ccc(C(F)(F)F)cc1)c1ccccc1` registered a Ki on Cannabinoid receptor 2 [1] above 20 µM.

On to `O=C(Cc1ccccc1)NC(Cc1ccccc1)NC(=O)Cc1ccccc1`, for which the Ki on Cannabinoid receptor 1 and at Cannabinoid receptor 2 [1] was above 20 µM throughout.

Compound `COc1ccc(C(NC(=O)Cc2ccc(C(F)(F)F)cc2)NC(=O)Cc2ccc(C(F)(F)F)cc2)cc1` came in with a Ki at Cannabinoid receptor 2 [1] above 20 µM.

In the data set with Bone marrow cell [4], `CCN(CC)c1ccc(C(NC(=O)Cc2ccccc2)NC(=O)Cc2ccccc2)cc1` displayed an inhibition at 1 µM of 79%. In addition, in the data set on Bone marrow cell [2], the inhibition result was “Dose-dependent effect”. Further, the Activity entry in the data set on PBMC is “Non-toxic”. Besides, the inhibition at 10 µM with Bone marrow cell [5] came to 84%. This compound also showed a Ki on Cannabinoid receptor 1 above 20 µM. Also, the Ratio Ki in the data set listed under Homo sapiens is above 313. Also, on Cannabinoid receptor 2 [3], the EC50 stood at 0.00573 µM. Besides, the inhibition at 0.1 µM in the data set with Bone marrow cell [6] worked out at 72%.

For `O=C(Cc1ccc(Cl)cc1)NC(NC(=O)Cc1ccc(Cl)cc1)c1ccccc1`, at Cannabinoid receptor 2 [1], the inhibitory constant (Ki) was above 20 µM.

Take `COc1ccc(C(NC(=O)Cc2ccccc2)NC(=O)Cc2ccccc2)cc1`: the inhibition constant (Ki) at Cannabinoid receptor 1 is above 20 µM. In the data set listed under Homo sapiens, the Ratio Ki is above 26.

`CCCCCC(=O)NC(NC(=O)CCCCC)c1ccc(N(CC)CC)cc1`: on Cannabinoid receptor 1, the Ki is above 20 µM. Further, in the data set listed under Homo sapiens, the Ratio Ki was above 800. Also, the EC50 at Cannabinoid receptor 2 [3] is 0.0134 µM.

Regarding `O=C(Cc1ccc(Cl)cc1)NC(NC(=O)Cc1ccc(Cl)cc1)c1ccc([N+](=O)[O-])cc1`, on Cannabinoid receptor 2 [1], the Ki is above 20 µM.

For the compound `O=C(Cc1ccc(C(F)(F)F)cc1)NC(NC(=O)Cc1ccc(C(F)(F)F)cc1)c1ccc(Cl)cc1`, the Ki on Cannabinoid receptor 2 [1] was above 20 µM.

Consider `Cc1ccc(C(NC(=O)Cc2ccc(C(F)(F)F)cc2)NC(=O)Cc2ccc(C(F)(F)F)cc2)cc1`, for which the Ki at Cannabinoid receptor 2 [1] is above 20 µM.
